# Assay results: ChEMBL document CHEMBL1154599 (J Med Chem, 2009)
# pIC50: −log10 of the molar value.
# What was measured:
# [1] = molecular target: T1, Amine oxidase [flavin-containing] B (Rattus norvegicus, UniProt P19643); assay: Inhibition of MAO-B from Wistar rat brain by radioenzymatic assay
# T1 sequence (P19643 whole entry): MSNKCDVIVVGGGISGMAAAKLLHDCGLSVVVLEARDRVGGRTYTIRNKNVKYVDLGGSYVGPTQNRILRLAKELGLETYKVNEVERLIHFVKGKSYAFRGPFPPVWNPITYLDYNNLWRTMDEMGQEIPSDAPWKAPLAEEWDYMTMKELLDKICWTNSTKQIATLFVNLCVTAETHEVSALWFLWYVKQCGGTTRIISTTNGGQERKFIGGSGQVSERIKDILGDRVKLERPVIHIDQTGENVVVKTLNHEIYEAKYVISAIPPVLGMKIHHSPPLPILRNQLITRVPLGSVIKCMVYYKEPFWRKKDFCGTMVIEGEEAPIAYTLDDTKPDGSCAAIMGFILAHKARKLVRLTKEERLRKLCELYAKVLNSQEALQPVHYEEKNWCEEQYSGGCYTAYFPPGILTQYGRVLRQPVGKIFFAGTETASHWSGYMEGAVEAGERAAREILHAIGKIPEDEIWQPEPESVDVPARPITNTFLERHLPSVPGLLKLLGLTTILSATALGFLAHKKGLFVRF
# Method in brief: (§1)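 Crude mitochondrial fraction from male Wistar rat brain (150-175 g), 500 μg protein in 0.1 M phosphate pH 7.40. Preincubated 30 min at 37 °C with compound. Substrate then added: [14C]5-HT 5 μM for 30 min (MAO-A) or [14C]PEA 0.5 μM for 10 min (MAO-B), 37 °C. Stopped with acid, deaminated metabolites extracted into ether or toluene, counted by scintillation.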
# [2] = molecular target: T2, Amine oxidase [flavin-containing] A (Rattus norvegicus, UniProt P21396); assay: Inhibition of MAO-A from Wistar rat brain by radioenzymatic assay; method in brief: as §1
# T2 sequence (P21396 whole entry): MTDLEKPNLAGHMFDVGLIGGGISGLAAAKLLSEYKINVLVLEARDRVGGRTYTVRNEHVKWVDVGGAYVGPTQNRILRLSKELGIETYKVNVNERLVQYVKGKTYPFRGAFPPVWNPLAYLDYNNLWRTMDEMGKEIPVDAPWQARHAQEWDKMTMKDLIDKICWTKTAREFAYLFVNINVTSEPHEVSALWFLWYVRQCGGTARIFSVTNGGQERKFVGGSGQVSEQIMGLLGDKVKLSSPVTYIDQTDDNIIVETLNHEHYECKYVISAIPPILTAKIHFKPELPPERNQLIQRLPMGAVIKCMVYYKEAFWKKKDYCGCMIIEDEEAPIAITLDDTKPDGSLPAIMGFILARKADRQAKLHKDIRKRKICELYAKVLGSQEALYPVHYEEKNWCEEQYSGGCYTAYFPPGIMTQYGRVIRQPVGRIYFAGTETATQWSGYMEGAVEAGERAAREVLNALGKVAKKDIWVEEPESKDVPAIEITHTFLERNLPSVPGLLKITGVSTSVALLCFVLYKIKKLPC
# [3] = species: Rattus norvegicus; assay: Selectivity index, ratio of IC50 for rat MAO-A to IC50 for rat MAO-B
# Method in brief: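 Ratio of IC50 values from rat brain mitochondrial radioenzymatic assays: MAO-A with [14C]5-HT 5 μM, 30 min, and MAO-B with [14C]PEA 0.5 μM, 10 min. Both after 30 min preincubation with compound at 37 °C.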
# [4] = molecular target: T2, Amine oxidase [flavin-containing] A; assay: Inhibition of MAO-A from Wistar rat brain at 10 uM by radioenzymatic assay
# [5] = Permeability across PAMPA membrane assessed as amount of drug reaching acceptor compartment at 617 uM by HDM-PAMPA assay; format: ADME
# Method in brief: (§2)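 HDM-PAMPA on polycarbonate filters coated with hexadecane (applied in hexane, which was evaporated). Donor at 617 μM in 0.1 M phosphate pH 6.8 with 5% DMSO, same pH in donor and acceptor. Incubated 5 h at room temperature with shaking at 75 rpm. Compartments quantified by HPLC. Pe, retention R and CA(t)/CD(0) calculated by equations 1-2. Quadruplicate.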
# [6] = Permeability across PAMPA membrane assessed as retention at 617 uM by HDM-PAMPA assay; format: ADME; method in brief: as §2
# [7] = Permeability across PAMPA membrane assessed as permeability coefficient at 617 uM by HDM-PAMPA assay; format: ADME; method in brief: as §2
# [8] = Octanol-water partition coefficient, log P calculated with Bioloom (BioByte)
smiles,measurement,setting,value
NCCNC(=O)Cc1cc(=O)oc2cc(OCc3cccc(Cl)c3)ccc12,pIC50,[1],< 5.00
same,pIC50,[2],< 4.00
N#CCc1cc(=O)oc2cc(OCc3ccccc3)ccc12,pIC50,[1],6.64
same,Ratio IC50,[3],0.9
same,pIC50,[2],6.70
NC(=O)[C@@H]1CCCN1c1cc(=O)oc2cc(OCc3ccccc3)ccc12,pIC50,[1],4.79
same,Ratio IC50,[3],6
same,pIC50,[2],4.00
NC(=O)Cc1cc(=O)oc2cc(OCc3cccc(Cl)c3)ccc12,pIC50,[1],7.52
same,Ratio IC50,[3],867
same,pIC50,[2],4.59
CN(C)CCc1cc(=O)oc2cc(OCc3ccccc3)ccc12,pIC50,[1],6.34
same,Ratio IC50,[3],56
same,pIC50,[2],4.59
CC(C(N)=O)c1cc(=O)oc2cc(OCc3cccc(F)c3)ccc12 (racemic),pIC50,[1],7.00
same,Ratio IC50,[3],20
same,pIC50,[2],5.70
NCCc1cc(=O)oc2cc(OCc3cccc(Cl)c3)ccc12,Ratio IC50,[3],127
CC(C)NCc1cc(=O)oc2cc(OCc3cccc(F)c3)ccc12,pIC50,[1],5.42
same,Ratio IC50,[3],24
same,pIC50,[2],4.04
C[C@H](NCc1cc(=O)oc2cc(OCc3ccccc3)ccc12)C(N)=O,pIC50,[1],5.74
same,Ratio IC50,[3],13
same,pIC50,[2],4.64
NCc1cc(=O)oc2cc(OCc3ccccc3)ccc12,pIC50,[1],7.68
same,Ratio IC50,[3],210
same,pIC50,[2],5.36
CN(C)Cc1cc(=O)oc2cc(OCc3cccc(F)c3)ccc12,pIC50,[1],6.29
same,Ratio IC50,[3],> 196
same,pIC50,[2],< 4.00
NC(=O)Cc1cc(=O)oc2cc(OCc3cccc(F)c3)ccc12,Ratio IC50,[3],1400
NC(=O)Cc1cc(=O)oc2cc(OCc3cccc(O)c3)ccc12,pIC50,[1],6.00
same,Ratio IC50,[3],4
same,pIC50,[2],5.37
CN(Cc1ccccc1)Cc1cc(=O)oc2cc(OCc3cccc(Cl)c3)ccc12,pIC50,[1],5.10
same,Ratio IC50,[3],> 13
same,pIC50,[2],< 4.00
NC(=O)[C@@H]1CCCN1Cc1cc(=O)oc2cc(OCc3cccc(F)c3)ccc12,pIC50,[1],6.07
same,Ratio IC50,[3],> 117
same,pIC50,[2],< 4.00
NNC(=O)Cc1cc(=O)oc2cc(OCc3ccccc3)ccc12,Ratio IC50,[3],36
same,pIC50,[2],5.84
CNCc1cc(=O)oc2cc(OCc3ccccc3)ccc12,pIC50,[1],7.55
same,Ratio IC50,[3],550
same,pIC50,[2],4.81
CNCCc1cc(=O)oc2cc(OCc3cccc(Cl)c3)ccc12,Ratio IC50,[3],247
NC(=O)Cc1cc(=O)oc2cc(OCc3ccccc3)ccc12,pIC50,[1],6.70
same,Ratio IC50,[3],40
same,pIC50,[2],5.10
CNC(=O)Cc1cc(=O)oc2cc(OCc3ccccc3)ccc12,pIC50,[1],7.82
same,Ratio IC50,[3],187
same,pIC50,[2],5.55
NCc1cc(=O)oc2cc(OCc3cccc(Cl)c3)ccc12,pIC50,[1],7.82
same,Ratio IC50,[3],133
same,pIC50,[2],5.70
NC(=O)[C@H](CO)Nc1cc(=O)oc2cc(OCc3cccc(Cl)c3)ccc12,pIC50,[1],5.62
same,Ratio IC50,[3],> 42
same,pIC50,[2],< 4.00
NC(=O)[C@@H]1CCCN1c1cc(=O)oc2cc(OCc3cccc(Cl)c3)ccc12,pIC50,[1],5.02
same,inhibition at 10 µM,[4],5%
NNC(=O)Cc1cc(=O)oc2cc(OCc3cccc(Cl)c3)ccc12,pIC50,[1],7.05
same,Ratio IC50,[3],28
same,pIC50,[2],5.60
CNCc1cc(=O)oc2cc(OCc3cccc(F)c3)ccc12,pIC50,[1],7.74
CN(C)Cc1cc(=O)oc2cc(OCc3cccc(Cl)c3)ccc12,pIC50,[1],5.95
same,Ratio IC50,[3],45
same,pIC50,[2],4.29
CN(C)C(=O)Cc1cc(=O)oc2cc(OCc3ccccc3)ccc12,pIC50,[1],6.40
same,Ratio IC50,[3],58
same,pIC50,[2],4.64
O=C(Cc1cc(=O)oc2cc(OCc3cccc(Cl)c3)ccc12)NCc1ccccc1,pIC50,[1],5.30
same,Ratio IC50,[3],> 20
same,pIC50,[2],< 4.00
O=c1cc(CNCc2ccccc2)c2ccc(OCc3cccc(Cl)c3)cc2o1,pIC50,[1],5.44
same,Ratio IC50,[3],> 28
same,pIC50,[2],< 4.00
CNCc1cc(=O)oc2cc(OCc3ccc4c(c3)OCO4)ccc12,pIC50,[1],7.70
same,Ratio IC50,[3],270
same,pIC50,[2],5.27
CN(C)Cc1cc(=O)oc2cc(OCc3ccccc3)ccc12,pIC50,[1],5.74
same,Ratio IC50,[3],56
same,pIC50,[2],4.00
NC(=O)Cc1cc(=O)oc2cc(OCc3ccncc3)ccc12,pIC50,[1],5.70
same,Ratio IC50,[3],13
same,pIC50,[2],4.58
NC(=O)Cc1cc(=O)oc2cc(OCc3cccnc3)ccc12,pIC50,[1],5.89
same,Ratio IC50,[3],16
same,pIC50,[2],4.68
N#CCc1cc(=O)oc2cc(OCc3cccc(Cl)c3)ccc12,pIC50,[1],7.80
same,Ratio IC50,[3],29
same,pIC50,[2],6.33
C[C@H](Nc1cc(=O)oc2cc(OCc3ccccc3)ccc12)C(N)=O,pIC50,[1],6.17
same,Ratio IC50,[3],147
same,pIC50,[2],4.00
CC(C(N)=O)c1cc(=O)oc2cc(OCc3ccccc3)ccc12 (racemic),pIC50,[1],7.00
same,Ratio IC50,[3],63
same,pIC50,[2],5.20
C[C@H](Nc1cc(=O)oc2cc(OCc3cccc(Cl)c3)ccc12)C(N)=O,pIC50,[1],6.68
same,inhibition at 10 µM,[4],35%
CN(C)C(=O)Cc1cc(=O)oc2cc(OCc3cccc(Cl)c3)ccc12,Ratio IC50,[3],> 2400
CNC(=O)Cc1cc(=O)oc2cc(OCc3cccc(Cl)c3)ccc12,pIC50,[1],7.62
same,Ratio IC50,[3],21
same,pIC50,[2],6.30
Cc1cc(=O)oc2cc(OCc3cccc(Cl)c3)ccc12,permeability,[5],3.7%
same,permeability,[6],72%
same,log Pe,[7],-4.13 cm/s
same,logP,[8],4.73
CCCCN(C)C(=O)Cc1cc(=O)oc2cc(OCc3cccc(Cl)c3)ccc12,pIC50,[1],< 5.00
same,pIC50,[2],< 4.00
CCCCNC(=O)Cc1cc(=O)oc2cc(OCc3cccc(Cl)c3)ccc12,pIC50,[1],< 5.00
same,pIC50,[2],< 4.00
CCNCc1cc(=O)oc2cc(OCc3cccc(F)c3)ccc12,pIC50,[1],7.00
same,Ratio IC50,[3],226
same,pIC50,[2],4.65
NC(=O)[C@@H]1CCCN1Cc1cc(=O)oc2cc(OCc3ccccc3)ccc12,pIC50,[1],6.42
same,Ratio IC50,[3],92
same,pIC50,[2],4.46
